9 compounds from BindingDB's records for doi:10.1021/jm0110439 (Ghent University, 2002) can be followed below.

Molecules are shown by their SMILES.

For this assay, the target named is T1, Adenosine receptor A1 (Rattus norvegicus, UniProt P25099).
T1 sequence (P25099 whole entry): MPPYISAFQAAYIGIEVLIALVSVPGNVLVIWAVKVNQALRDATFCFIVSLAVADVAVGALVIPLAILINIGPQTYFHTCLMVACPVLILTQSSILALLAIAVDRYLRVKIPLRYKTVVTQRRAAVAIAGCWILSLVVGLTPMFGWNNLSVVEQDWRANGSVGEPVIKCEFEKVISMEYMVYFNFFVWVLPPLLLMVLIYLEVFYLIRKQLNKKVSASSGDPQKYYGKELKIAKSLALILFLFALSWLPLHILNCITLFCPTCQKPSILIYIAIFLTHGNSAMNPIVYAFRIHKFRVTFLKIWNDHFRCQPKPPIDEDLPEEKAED
As to the kind of experiment: GTP-induced shift at rat Adenosine A1 receptor (A1AR). An outline of the steps: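 GTP shift taken from these two Ki values. Done only for compounds giving >50% radioligand displacement at 10⁻⁶ M. At least three independent experiments in duplicate.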
In the case of `O=C(N[C@@H]1[C@@H](O)[C@H](n2cnc3c(NC4CCCC4)ncnc32)O[C@@H]1CO)c1ccc(F)c(Cl)c1` [3-Chloro-N-[5-(6-cyclopentylamino-purin-9-yl)-4-hydroxy-2-hydroxymethyl-tetrahydro-furan-3-yl]-4-fluoro-benzamide], the GTP shift amounted to 0.7.
With `C[C@H]1O[C@@H](n2cnc3c(NC4CCCC4)ncnc32)[C@H](O)[C@H]1NC(=O)CCCc1cccs1` [N-[5-(6-Cyclopentylamino-purin-9-yl)-4-hydroxy-2-methyl-tetrahydro-furan-3-yl]-4-thiophen-2-yl-butyramide], the GTP shift stood at 0.7.
Regarding `C[C@H]1O[C@@H](n2cnc3c(NC4CCCC4)ncnc32)[C@H](O)[C@H]1NC(=O)C1(c2ccccc2)CCCC1` [1-Phenyl-cyclopentanecarboxylic acid [5-(6-cyclopentylamino-purin-9-yl)-4-hydroxy-2-methyl-tetrahydro-furan-3-yl]-amide], the GTP shift is 0.84.
Turning to `C[C@H]1O[C@@H](n2cnc3c(NC4CCCC4)ncnc32)[C@H](O)[C@H]1NC(=O)C1(c2ccccc2)CCCCC1` [1-Phenyl-cyclohexanecarboxylic acid [5-(6-cyclopentylamino-purin-9-yl)-4-hydroxy-2-methyl-tetrahydro-furan-3-yl]-amide], the GTP shift worked out at 0.74.
For `Cc1ccc(C(=O)N[C@@H]2[C@@H](O)[C@H](n3cnc4c(NC5CCCC5)ncnc43)O[C@@H]2CO)cc1C` [N-[5-(6-Cyclopentylamino-purin-9-yl)-4-hydroxy-2-hydroxymethyl-tetrahydro-furan-3-yl]-3,4-dimethyl-benzamide] the value was 0.73; for `Cn1cnc2c(NC3CCCC3)ncnc21`, 0.94; for `C[C@H]1O[C@@H](n2cnc3c(NC4CCCC4)ncnc32)[C@H](O)[C@H]1O` [2-(6-Cyclopentylamino-purin-9-yl)-5-methyl-tetrahydro-furan-3,4-diol], 6.4.
Turning to `O=C(CCCc1cccs1)N[C@@H]1[C@@H](O)[C@H](n2cnc3c(NC4CCCC4)ncnc32)O[C@@H]1CO` [N-[5-(6-Cyclopentylamino-purin-9-yl)-4-hydroxy-2-hydroxymethyl-tetrahydro-furan-3-yl]-4-thiophen-2-yl-butyramide], the GTP shift was determined as 0.69.
Turning to `C[C@H]1O[C@@H](n2cnc3c(NC4CCCC4)ncnc32)[C@H](O)[C@H]1NC(=O)C1CCCC[C@H]1C(=O)c1cccs1` (some centres undefined) [2-(Thiophene-2-carbonyl)-cyclohexanecarboxylic acid [5-(6-cyclopentylamino-purin-9-yl)-4-hydroxy-2-methyl-tetrahydro-furan-3-yl]-amide], the GTP shift was determined as 0.72.
